Data taken from ChEMBL document CHEMBL3526049 (Drug Metab Dispos, 2012).

Assays:
[1] = AUC (infinity) in wild-type Wistar rat at 20 mg/kg, po by LC-MS/MS analysis; assay type: ADME, organism-based; set-up: dose 20 mg/kg, route oral, time infinity; conditions: plasma
Method in brief: (§1)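 Male Wistar wild-type or Mrp2-deficient TR⁻ rats with femoral artery and vein cannulas. Sulfasalazine was given as a 5 mg/kg i.v. bolus and as a 20 mg/kg oral dose. Arterial plasma was sampled to 24 h and analysed for parent and sulfapyridine by LC-MS/MS. Noncompartmental parameters; n = 3, mean ± S.D.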

Rattus norvegicus [2] = test: AUC (infinity) in BCRP knockout Sprague-Dawley rat treated with sulfasalazine at 20 mg/kg, po by LC-MS/MS analysis; assay type: ADME, organism-based, Plasma; set-up: dose 20 mg/kg, route oral, time infinity; conditions: in vivo
Method in brief: (§2)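 Male Sprague-Dawley knockout or age/weight-matched wild-type rats with femoral artery and vein cannulas. Crossover design: day 0 i.v. bolus 5 mg/kg sulfasalazine in water at pH 9–10, then day 3 gavage 20 mg/kg in 0.5% carboxymethyl cellulose/PBS pH 7.4. Arterial plasma was sampled to 24 h. Sulfasalazine and sulfapyridine were measured by LC-MS/MS (1–5000 ng/ml). Parameters are noncompartmental; n = 4–8, mean ± S.D.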

[3] = Half life in MDR1A knockout Sprague-Dawley rat treated with sulfasalazine at 20 mg/kg, po by LC-MS/MS analysis; assay type: ADME, organism-based; set-up: dose 20 mg/kg, route oral; conditions: in vivo
Method in brief: (§3)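 Male Sprague-Dawley knockout rats or wild-type rats matched for age and weight, with femoral artery and vein cannulas. Crossover design: sulfasalazine 5 mg/kg iv bolus (water, pH 9–10) on day 0, then 20 mg/kg oral gavage (0.5% carboxymethyl cellulose in PBS, pH 7.4) on day 3. Arterial plasma collected 0–24 h. Sulfasalazine and sulfapyridine measured by LC-MS/MS; noncompartmental parameters; mean ± S.D., n = 4 to 8.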

[4] = Tmax in wild-type Wistar rat at 20 mg/kg, po by LC-MS/MS analysis; assay type: ADME, organism-based; set-up: dose 20 mg/kg, route oral; conditions: in vivo
Method in brief: (§4)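 Male Wistar wild-type rats and Mrp2-deficient TR⁻ rats with femoral artery and vein cannulas. Sulfasalazine given as an iv bolus (5 mg/kg, water at pH 9–10) and by oral gavage, each followed by arterial plasma sampling over 24 h. Sulfasalazine and sulfapyridine measured by LC-MS/MS; noncompartmental parameters; mean ± S.D., n = 3.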

[5] = Tmax in MRP2-deficient Wistar rat at 20 mg/kg, po by LC-MS/MS analysis; assay type: ADME, organism-based; set-up: dose 20 mg/kg, route oral; conditions: in vivo; method in brief: as §4
Rattus norvegicus [6] = test: Drug metabolism in BCRP knockout Sprague-Dawley rat assessed as metabolite to parent ratio treated with sulfasalazine at 20 mg/kg, po; assay type: ADME, organism-based; set-up: dose 20 mg/kg, route oral; conditions: in vivo; method in brief: as §2
Rattus norvegicus [7] = test: Drug metabolism in wild-type Wistar rat assessed as metabolite to parent ratio treated with sulfasalazine at 20 mg/kg, po; assay type: ADME, organism-based; set-up: dose 20 mg/kg, route oral; conditions: in vivo; method in brief: as §1
Rattus norvegicus [8] = test: Drug metabolism in MRP2 knockout Sprague-Dawley rat assessed as metabolite to parent ratio treated with sulfasalazine at 20 mg/kg, po; assay type: ADME, organism-based; set-up: dose 20 mg/kg, route oral; conditions: in vivo; method in brief: as §2
Rattus norvegicus [9] = test: AUC (infinity) in MDR1A knockout Sprague-Dawley rat treated with sulfasalazine at 20 mg/kg, po by LC-MS/MS analysis; assay type: ADME, organism-based, Plasma; set-up: time infinity, dose 20 mg/kg, route oral; conditions: in vivo; method in brief: as §2
[10] = Tmax in MRP2 knockout Sprague-Dawley rat treated with sulfasalazine at 20 mg/kg, po by LC-MS/MS analysis; assay type: ADME, organism-based; set-up: dose 20 mg/kg, route oral; conditions: in vivo; method in brief: as §3
Rattus norvegicus [11] = test: Cmax in MRP2 knockout Sprague-Dawley rat treated with sulfasalazine at 20 mg/kg, po by LC-MS/MS analysis; assay type: ADME, organism-based; set-up: dose 20 mg/kg, route oral; conditions: in vivo; method in brief: as §2
[12] = Tmax in MDR1A knockout Sprague-Dawley rat treated with sulfasalazine at 20 mg/kg, po by LC-MS/MS analysis; assay type: ADME, organism-based; set-up: dose 20 mg/kg, route oral; conditions: in vivo; method in brief: as §3
[13] = Half life in MRP2 knockout Sprague-Dawley rat treated with sulfasalazine at 20 mg/kg, po by LC-MS/MS analysis; assay type: ADME, organism-based; set-up: dose 20 mg/kg, route oral; conditions: in vivo; method in brief: as §3
[14] = Cmax in wild-type Wistar rat at 20 mg/kg, po by LC-MS/MS analysis; assay type: ADME, organism-based; set-up: dose 20 mg/kg, route oral; conditions: in vivo; method in brief: as §1
Rattus norvegicus [15] = test: Drug metabolism in wild-type Sprague-Dawley rat assessed as metabolite to parent ratio treated with sulfasalazine at 20 mg/kg, po; assay type: ADME, organism-based; set-up: dose 20 mg/kg, route oral; conditions: in vivo; method in brief: as §2
Rattus norvegicus [16] = test: Drug metabolism in MRP2-deficient Wistar rat assessed as metabolite to parent ratio treated with sulfasalazine at 20 mg/kg, po; assay type: ADME, organism-based; set-up: dose 20 mg/kg, route oral; conditions: in vivo; method in brief: as §1
Rattus norvegicus [17] = test: Cmax in wild-type Sprague-Dawley rat treated with sulfasalazine at 20 mg/kg, po by LC-MS/MS analysis; assay type: ADME, organism-based; set-up: dose 20 mg/kg, route oral; conditions: in vivo; method in brief: as §2
Rattus norvegicus [18] = test: Cmax in MDR1A knockout Sprague-Dawley rat treated with sulfasalazine at 20 mg/kg, po by LC-MS/MS analysis; assay type: ADME, organism-based; set-up: dose 20 mg/kg, route oral; conditions: in vivo; method in brief: as §2
Rattus norvegicus [19] = test: AUC (infinity) in wild-type Sprague-Dawley rat treated with sulfasalazine at 20 mg/kg, po by LC-MS/MS analysis; assay type: ADME, organism-based, Plasma; set-up: time infinity, dose 20 mg/kg, route oral; conditions: in vivo; method in brief: as §2
[20] = Tmax in BCRP knockout Sprague-Dawley rat treated with sulfasalazine at 20 mg/kg, po by LC-MS/MS analysis; assay type: ADME, organism-based; set-up: dose 20 mg/kg, route oral; conditions: in vivo; method in brief: as §3
[21] = Half life in BCRP knockout Sprague-Dawley rat treated with sulfasalazine at 20 mg/kg, po by LC-MS/MS analysis; assay type: ADME, organism-based; set-up: dose 20 mg/kg, route oral; conditions: in vivo; method in brief: as §3
[22] = Half life in wild-type Wistar rat at 20 mg/kg, po by LC-MS/MS analysis; assay type: ADME, organism-based; set-up: dose 20 mg/kg, route oral; conditions: in vivo; method in brief: as §4
[23] = Tmax in wild-type Sprague-Dawley rat treated with sulfasalazine at 20 mg/kg, po by LC-MS/MS analysis; assay type: ADME, organism-based; set-up: dose 20 mg/kg, route oral; conditions: in vivo; method in brief: as §3
[24] = Half life in wild-type Sprague-Dawley rat treated with sulfasalazine at 20 mg/kg, po by LC-MS/MS analysis; assay type: ADME, organism-based; set-up: dose 20 mg/kg, route oral; conditions: in vivo; method in brief: as §3
Rattus norvegicus [25] = test: Drug metabolism in MDR1A knockout Sprague-Dawley rat assessed as metabolite to parent ratio treated with sulfasalazine at 20 mg/kg, po; assay type: ADME, organism-based; set-up: dose 20 mg/kg, route oral; conditions: in vivo; method in brief: as §2
Rattus norvegicus [26] = test: Cmax in BCRP knockout Sprague-Dawley rat treated with sulfasalazine at 20 mg/kg, po by LC-MS/MS analysis; assay type: ADME, organism-based; set-up: dose 20 mg/kg, route oral; conditions: in vivo; method in brief: as §2
[27] = Half life in MRP2-deficient Wistar rat at 20 mg/kg, po by LC-MS/MS analysis; assay type: ADME, organism-based; set-up: dose 20 mg/kg, route oral; conditions: in vivo; method in brief: as §4
[28] = AUC (infinity) in MRP2-deficient Wistar rat at 20 mg/kg, po by LC-MS/MS analysis; assay type: ADME, organism-based; set-up: time infinity, dose 20 mg/kg, route oral; conditions: plasma; method in brief: as §1
[29] = Cmax in MRP2-deficient Wistar rat at 20 mg/kg, po by LC-MS/MS analysis; assay type: ADME, organism-based; set-up: dose 20 mg/kg, route oral; conditions: in vivo; method in brief: as §1
Rattus norvegicus [30] = test: AUC (infinity) in MRP2 knockout Sprague-Dawley rat treated with sulfasalazine at 20 mg/kg, po by LC-MS/MS analysis; assay type: ADME, organism-based, Plasma; set-up: dose 20 mg/kg, route oral, time infinity; conditions: in vivo; method in brief: as §2

AUC(0-inf) [1]: 29400 ng·h/mL
AUC (Rattus norvegicus [2]): 14576 ng.Eq.hr/ml
half-life [3]: 1.3 h
Tmax [4]: 4 h
Tmax [5]: 4 h
Ratio (Rattus norvegicus [6]): 4.6
Ratio (Rattus norvegicus [7]): 16
Ratio (Rattus norvegicus [8]): 22
AUC (Rattus norvegicus [9]): 14985 ng.Eq.hr/ml
Tmax [10]: 4.4 h
Cmax (Rattus norvegicus [11]): 2499 ng.Eq/ml
Tmax [12]: 7 h
half-life [13]: 1.6 h
Cmax [14]: 4320 ng/mL
Ratio (Rattus norvegicus [15]): 50
Ratio (Rattus norvegicus [16]): 34
Cmax (Rattus norvegicus [17]): 4764 ng.Eq/ml
Cmax (Rattus norvegicus [18]): 2525 ng.Eq/ml
AUC (Rattus norvegicus [19]): 21992 ng.Eq.hr/ml
Tmax [20]: 4 h
half-life [21]: 1.7 h
half-life [22]: 2.3 h
Tmax [23]: 5 h
half-life [24]: 2.3 h
Ratio (Rattus norvegicus [25]): 24
Cmax (Rattus norvegicus [26]): 2843 ng.Eq/ml
half-life [27]: 1.7 h
AUC(0-inf) [28]: 15400 ng·h/mL
Cmax [29]: 3240 ng/mL
AUC (Rattus norvegicus [30]): 12675 ng.Eq.hr/ml
SMILES: Nc1ccc(S(=O)(=O)Nc2ccccn2)cc1 [SULFAPYRIDINE]
